Assay outcomes deposited in PubChem by several laboratories.
MrgX1 agonist: agonists of human MrgX1 receptor, primary screen, HEK293 cells, Fluo-4 calcium flux. Fluo-4 calcium fluorescence, agonist mode; hits give high values. hit rate 0.44% among 310,000. B-score at 10 µM;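 active means calcium response B-score plate-corrected fluorescence ratio at least 3 library SD, with starting fluorescence B-score inside 5 SD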
Target sequence (Q96LB2 whole entry, looked up): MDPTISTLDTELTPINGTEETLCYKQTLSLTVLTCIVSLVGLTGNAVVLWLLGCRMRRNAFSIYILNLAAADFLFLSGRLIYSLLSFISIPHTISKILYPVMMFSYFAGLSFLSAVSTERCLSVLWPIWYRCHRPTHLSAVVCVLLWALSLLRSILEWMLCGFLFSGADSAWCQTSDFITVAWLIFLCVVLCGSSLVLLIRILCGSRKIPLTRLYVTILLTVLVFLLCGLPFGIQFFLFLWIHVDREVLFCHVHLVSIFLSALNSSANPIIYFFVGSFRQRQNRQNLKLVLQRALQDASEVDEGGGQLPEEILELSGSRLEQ
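times = overnight plating, then 30 min 37 °C plus 30 min room-temperature dye loading | assay system = stable human MrgX1 HEK293 cell line | input = fifteen thousand cells per well | signal = kinetic calcium dye fluorescence, Fluo-4 NW | dosing = compound delivered in addition one of three | read-out = B-scored fluorescence response ratio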
RGS4 act: RGS4 potentiators or activators, primary screen, cell-based, HEK293 M3R inducible RGS4, calcium flux; carbachol calcium flux Fluo4; hits give low values; B-score at 10 µM; hit rate 0.92% among 310,000; AID 463111, 2010;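 active means B-score of the integrated calcium signal more than 4 SD below the library mean, with starting fluorescence not abnormally high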;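 further: negative B-score means reduced calcium response which marks RGS4 activation or potentiation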
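Reagent: ECmax carbachol challenge; Test system: M3R-expressing HEK293 line, RGS4 induced by doxycycline; Schedule: overnight RGS4 induction, 30 min dye load 37 °C, 20 min compound RT; Detection: calcium dye Fluo4 fluorescence; Read-out: Agonist-evoked peak-minus-minimum fluorescence over baseline, integrated ratio, B score.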
RGS4 inh: RGS4 inhibitors, primary screen, cell-based, HEK293 M3R inducible RGS4, calcium flux; AID 463165, 2010; Regulator of G-protein signaling 4 (Homo sapiens), P49798; hit rate 0.45% among 310,000; Fluo-4 calcium flux; hits give high values; triggered by carbachol at its EC20; B-score at 10 µM;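 active means B-score, a plate-corrected calcium signal, over three deviations above library mean, with baseline fluorescence within five deviations of library mean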;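 further: RGS4 expression induced by doxycycline in cells with stable M3 receptor; B-score is computed from the integrated fluorescence ratio over baseline after carbachol; higher B-score means a larger calcium signal and so more RGS4 inhibition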
Target sequence (P49798 whole entry, looked up): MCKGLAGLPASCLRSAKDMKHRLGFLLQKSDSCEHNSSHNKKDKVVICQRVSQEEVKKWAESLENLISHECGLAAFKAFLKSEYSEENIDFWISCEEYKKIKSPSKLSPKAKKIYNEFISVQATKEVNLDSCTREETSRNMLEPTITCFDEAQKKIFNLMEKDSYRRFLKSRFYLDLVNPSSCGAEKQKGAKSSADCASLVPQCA
MrgX1 PAM: positive allosteric modulators of MrgX1, primary screen, HEK293 cells, Fluo-4 calcium flux | B-score at 10 µM | FDSS; hits give high values | Mas-related G-protein coupled receptor member X1 (Homo sapiens), Q96LB2 | AID 588675, 2011 | hit rate 0.63% among 310,000;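 active means plate-corrected calcium response at least 3 library SD above typical, normal starting fluorescence, not activating the receptor alone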;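 further: compound read alongside a low EC10 to EC30 dose of BAM8-22 agonist; peak minus trough fluorescence over baseline measured at the second addition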
PHOSPHO1 inh: PubChem AID 1565 | Phosphoethanolamine/phosphocholine phosphatase (Homo sapiens), Q8TCT1 | hit rate 1.1% among 290,000 | inhibition, % at 13.3 µM | recombinant PHOSPHO1, absorbance phosphatase assay; in the data active means inhibition above about 60%
MrgX1 antag: antagonists of human MrgX1 receptor, primary screen, HEK293 cells, Fluo-4 calcium flux; Mas-related G-protein coupled receptor member X1 (Homo sapiens), Q96LB2; BAM8-22 antagonism; hits give low values; B-score at 10 µM; hit rate 1.3% among 310,000; AID 588676, 2011;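 active means calcium-response B-score plate-corrected more than 3 library SD below zero, starting fluorescence within 5 deviations, no agonist response on first addition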;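 further: peak minus trough fluorescence over baseline after final BAM8-22 challenge near maximal dose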
RGS4 act valid: reduced carbachol calcium response, RGS4-induced M3R cells, confirmation, RGS4 activator project, cell-based, HEK293 M3R/RGS4 inducible, calcium flux, duplicate; AID 602282, 2012; carbachol calcium flux Fluo4; inhibition, % at 10 µM; shares compounds with RGS4 act; hit rate 89% among 1,100;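 active means inhibition above 3 SD of the buffer control wells, cut at about 41% in these data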;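 further: signal is the integrated peak-minus-minimum Fluo4 fluorescence over baseline ratio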
RGS4 act ctr: counter-screen for RGS4 activators: effect in non-induced cells; hit rate 82% among 1,100; inhibition, % at 10 µM; HEK293 M3R non-induced RGS4, Fluo4 calcium flux; after carbachol challenge at its EC90; shares compounds with RGS4 act; AID 602283;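 active means inhibition exceeding 3 SD of buffer-only control wells, cut at about 26% in these data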;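 further: percent drop in integrated peak-minus-baseline over baseline Fluo4 ratio after carbachol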
Numbers without * were called inactive; i = inactive; . = no result shown. This is a sample that favours compounds with a hit; in the whole collection about 4.5% have one here.

SMILES	MrgX1 agonist	RGS4 act	RGS4 inh	MrgX1 PAM	PHOSPHO1 inh	MrgX1 antag	RGS4 act valid	RGS4 act ctr
NC(N)=NS(=O)(=O)c1ccc(NC(=S)NC(=O)Cc2ccc(Cl)cc2)cc1	i	i	i	i	29	i	.	.
Clc1ccccc1CSc1nnc(-c2ccccn2)n1Cc1ccco1	i	i	i	i	59	i	.	.
COc1ccc(-c2csc3ncnc(N4CCN(c5ccccc5Cl)CC4)c23)cc1	i	-8.6*	i	i	14	i	76*	84*
CC1CC(OC(=O)C(O)c2ccccc2)CC(C)(C)N1C (stereo not drawn)	i	-10*	i	i	8	i	77*	38*
CCN(C1CCCCC1)S(=O)(=O)c1ccc(S(=O)(=O)N2CCN(CCC#N)CC2)cc1	i	-9.1*	i	i	-10	i	90*	65*
CC(=O)c1cccc(N(CC(=O)NC2CCCCC2)C(=O)Cn2nnc(-c3ccccc3)n2)c1	i	i	i	i	32	i	.	.
O=C1/C(=C/c2cccc(F)c2)Oc2cc(O)ccc21	i	i	i	i	35	i	.	.
Nc1nc(-c2ccc(-n3nncc3-c3ccco3)cc2)cs1	i	i	i	i	11	i	.	.
CCCCn1c(-c2csc(C(C)C)c2)n[nH]c1=S	i	-9.7*	i	i	-10	i	92*	60*
O=C(c1ccc(Cl)cc1[N+](=O)[O-])N(Cc1ccccc1)Cc1ccccc1	i	i	i	i	-18	i	.	.
CCOc1ccc(S(=O)(=O)n2cnc3cc(C)c(C)cc32)cc1	i	-9.9*	i	i	18	i	94*	95*
CSc1ccc(CN2CCC(Oc3ccc(C(=O)N4CCCC4)cc3)CC2)cc1	i	-8.5*	i	i	12	i	87*	39*
N/C(Cc1ccc(Cl)c(Cl)c1)=N\OC(=O)c1cccs1	i	i	i	i	27	i	.	.
S=c1[nH]nc(-c2ccccc2Cl)n1/N=C/C=C/c1ccco1	i	-8.2*	i	i	29	i	94*	89*
O=C(c1ccco1)N1N=C(c2ccccc2)CC1c1ccc2nccnc2c1 (stereo not drawn)	i	i	i	i	20	i	.	.
CCN(CC)CCn1c2c(c(SCC(=O)Nc3cccc4ccccc34)nc1=O)CCCC2	i	i	i	i	.	i	.	.
COCCNC(=O)C1CC2Cn3c(nc4cc(C)c(C)cc43)C2N1C (stereo not drawn)	i	i	i	i	-12	i	.	.
O=c1[nH]cnc2c1ncn2[C@@H]1O[C@H](CO)[C@@H](O)[C@H]1O	i	i	i	i	6	i	.	.
COc1ccc(/C=C2/C(=N)N3N=C(CC(=O)N4CCCC4)SC3=NC2=O)cc1OC	i	i	i	i	16	i	.	.
O=C(OCC(=O)N1CCc2ccccc21)c1c2c(nc3ccccc13)CCCC2	i	-9.1*	i	i	-4	i	80*	84*
COc1ccc(N2CCN(c3ncnc4scc(-c5ccccc5)c34)CC2)cc1	i	-7.9*	i	i	14	i	54*	0
COc1cc2c(cc1OC)/C(=C/C(=O)c1cccc([N+](=O)[O-])c1)NCC2	i	i	i	i	20	i	.	.
COc1ccc(CC(=O)Nc2nc(-c3ccc(F)c(F)c3)cs2)cc1	i	-10*	i	i	24	i	92*	96*
CCOC(=O)c1ccc(Nc2cc(C)nc(-c3ccccc3O)n2)cc1	i	-8.3*	i	i	-3	i	90*	66*
O=S(=O)(Nc1nc2ccccc2[nH]1)c1ccccc1	i	-8.2*	i	i	-8	i	91*	39*
SMILES	MrgX1 agonist	RGS4 act	RGS4 inh	MrgX1 PAM	PHOSPHO1 inh	MrgX1 antag	RGS4 act valid	RGS4 act ctr
CS(=O)(=O)n1nc(OC(=O)c2cc(Br)ccc2Cl)cc1N	i	i	i	i	32	i	.	.
c1ccc2c(-c3nc(C4CCCCC4)no3)cc(-c3ccncc3)nc2c1	i	-9.4*	i	i	4	i	93*	85*
Cc1ccc(OS(=O)(=O)c2c(C)nn(C)c2Cl)c(C)c1	i	-9.9*	i	i	38	i	90*	93*
COc1cc(NC(=O)c2sc3ncn(CC(=O)N4CCCCC4)c(=O)c3c2C)cc(OC)c1OC	i	i	i	i	18	i	.	.
Cc1nn(C)c2ncc(C(N)=O)c(Oc3ccc(Cl)cc3)c12	i	i	i	i	46	i	.	.
O=C1NC2(CCCc3ccccc32)C(=O)N1CCOc1ccc(Br)cc1 (stereo not drawn)	i	i	i	i	0	i	.	.
N#CCSc1nccc(/C=C/c2ccccc2)n1	i	i	i	i	-20	i	.	.
Cc1ccc(N(Cc2ccc([N+](=O)[O-])cc2)C(=O)c2ccco2)cc1C	i	-11*	i	i	8	i	88*	40*
O=C1CSC2(C(=O)N3CCCc4cccc2c43)N1c1cccc(C(F)(F)F)c1 (stereo not drawn)	i	-8.2*	i	i	24	i	90*	76*
CCCc1ncc(C(O)(c2ccccc2)c2ccc(C)cc2)n1C (stereo not drawn)	i	-7.9*	i	i	-19	i	92*	63*
CCOC(=O)C1CCCN(C(=O)c2cc(Nc3ccc(OC)c(OC)c3)nc3ccccc23)C1 (stereo not drawn)	i	i	i	i	51	i	.	.
CCOC(=O)c1cc2cc(OCc3ccccc3)ccc2nc1C	i	-11*	i	i	-2	i	78*	76*
CN1CCN(C(=O)C2CCCN(S(=O)(=O)c3ccc(F)cc3)C2)CC1 (stereo not drawn)	i	i	i	i	44	i	.	.
Cc1cc2c(cc1C)NC(c1c(C)n(C)n(-c3ccccc3)c1=O)C1=C(CC(C)(C)CC1=O)N2 (stereo not drawn)	i	-11*	i	i	45	i	71*	62*
O=C(Nc1ccc([N+](=O)[O-])cc1)c1cccc(S(=O)(=O)Nc2cccnc2)c1	i	i	i	i	8	i	.	.
O=C(NCc1ccccc1Cl)/C(=C\c1cccnc1)NC(=O)c1ccccc1	i	i	i	i	45	i	.	.
